Consider 96 molecules from ChEMBL document CHEMBL4513216, “Probing the Open Global Health Chemical Diversity Library for Multistage-Active Starting Points for Next-Generation Antimalarials” (ACS Infect Dis, 2020).

SMILES strings stand for the structures.

This data set can be described thus: Toxicity liver stage against HepG2, at 10uM. The data set is classed as cell-based. Set-up: test concentration 10 uM, cell line HepG2-A16-CD81EGFP. To be noted: human, HepG2-A16-CD81EGFP cells; read-out: INHIBITION
The method in brief: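 Uninfected HepG2-A16-CD81EGFP cells, 3 × 10^3 per well, 1536-well, plated on prespotted compound at 10 μM final, parasite-free screening media added to match infected plates; puromycin 10 μM positive, DMSO 0.5% negative; run in parallel with 48 h PbLuc assay at 37 °C, 5% CO2; viability by CellTiter-Glo luminescence, normalized to controls.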
Take `Cc1cc(OCC(=O)N2CCCC(c3ccn[nH]3)C2)no1` (stereo unspecified): the cytotoxicity at 10 µM worked out at 0.0241%. Then `CS(=O)(=O)NCc1cc2n(n1)CCCN(Cc1cccc(C#N)c1)C2`, with -8.33%; and `CCC(NS(=O)(=O)c1ccc(C(=O)NC2CC2)cc1)c1ccnn1C` (stereo unspecified), with 9.65%; and `CC(C)[C@H]1CN(Cc2c[nH]cn2)C[C@@H]1NC(=O)CC1CCC1`, with -39%. Under `CC(C)n1cc(CN2CCCN(C(=O)c3cccnc3O)CC2)cn1` stands 4.29%; under `CC1(C)OCC2(CO1)CN(S(=O)(=O)c1ccc(Br)s1)C2`, -7.31%; under `Cc1nc(CN)cc(NCc2ccccc2-n2cncn2)n1`, 1.88%. Under `CN(C)CCN1CC2(CCCN(c3ncc(Cl)cc3F)C2)CCC1=O` (stereo unspecified) stands -13.6%; under `CNS(=O)(=O)CCN1CC(c2ccccc2)(c2ccccc2)CCC1=O`, -7.91%; under `COc1ccc(OCCN2CCC(c3ccnn3CCO)CC2)cc1`, -6.9%. For the molecule `O=C1Nc2ccccc2C12CCN(Cc1cccs1)CC2`, the cytotoxicity at 10 µM is -0.184%. Under `CCc1nc(CN2CCCN(C(=O)CC(C)OC)CC2)cs1` (stereo unspecified) stands -24.7%. With `Cc1nc(CNCC2CNc3ccnn3C2)cs1` (stereo unspecified), the cytotoxicity at 10 µM is -8.71%.

As for `Cc1nc(CNC(=O)NC(C)c2ccc3c(c2)OCCCO3)cs1` (stereo unspecified), the cytotoxicity at 10 µM is -0.535%. `O=C(C1CCOCC1)N1C[C@@H]2CC[C@H]1CN(Cc1ccncc1)C2`: the cytotoxicity at 10 µM is -11%.

With `O=C(Nc1cc(-c2ccncc2)no1)C1CC1`, the cytotoxicity at 10 µM was -4.18%. Then `Cc1nc(Nc2cnccn2)cc(C2CCCN2C2CCOCC2)n1` (stereo unspecified), with -17.3%; and `CC1COCCN1C(=O)Cc1cc(Cl)c2c(c1)OCCCO2` (stereo unspecified), with -1.43%; and `CCCc1n[nH]c(C2CN(CCC(F)(F)F)CCO2)n1` (stereo unspecified), with -13.9%.

Turning to `Cc1noc(C)c1CN1CC2(CCCCN2c2cncnc2)CC1=O` (stereo unspecified), the cytotoxicity at 10 µM turned out to be 4.13%. Then `CCS(=O)(=O)N1CCCN(CCCOC)CC1`, with 7.73%. Under `CN(C(=O)Nc1nncs1)C1CCN(c2ccccc2Cl)C1=O` (stereo unspecified) stands -7.04%; under `O=C(NCC1CC1)[C@@H]1CCO[C@@H]2CCN(Cc3ccco3)C[C@H]21`, -4.93%; under `COc1ccnc(N2CCN(C(=O)c3cscn3)CC2)n1`, 0.883%. Under `CCn1nc(C)cc1NC(=O)CCn1nc(C)c2ccccc21` stands 4.98%.

As for `COC(=O)c1cccn1C1CCN(C(=O)c2cc(F)ccc2C)CC1`, the cytotoxicity at 10 µM is -2.13%. Then `Cc1nc(Cc2ccccc2)nc2sc(C(=O)O)c(C)c12`, with 0.986%; and `CN(C)Cc1cc(-c2nccn2CCc2cccnc2)ccc1O`, with -42.9%; and `CS(=O)(=O)NC[C@H]1OC[C@H]2CN(Cc3ccsc3)CC[C@H]21`, with 5.29%. Then `CN1CCN(Cc2c(-c3ccco3)[nH]c3ncccc23)CC1`, with 5.63%; and `Cc1cc(N2CCN(Cc3cn(C)nc3C)CC2)cc(C2CCCN2)n1` (stereo unspecified), with 0.525%; and `O=C(c1n[nH]cc1Br)N1CCOCC1`, with 5.31%. Under `CSCCC(=O)N1CCCC1c1ccsc1` (stereo unspecified) stands -20.3%. `Cn1cc(C2(C)CN(Cc3ccc(O)c(Cl)c3)CCO2)cn1` (stereo unspecified): the cytotoxicity at 10 µM was -4.12%. Under `COc1ncccc1CN1C[C@@H]2COC[C@]2(COc2ccccn2)C1` stands -3.87%. Then `CCS(=O)(=O)N1Cc2ncn(CC3CC3)c2C(COCC2CC2)C1` (stereo unspecified), with 0.822%; and `COC(=O)Cn1ccc(NS(=O)(=O)c2ccc3c(c2)CCC3)n1`, with 10.6%; and `O=C(CN1CCOC(Cn2cccn2)C1)NCc1cccs1` (stereo unspecified), with -6.88%.

Take `CC(C)S(=O)(=O)C(C)C(=O)Nc1ccc2oc(C3CC3)nc2c1` (stereo unspecified): the cytotoxicity at 10 µM is 1.77%. Then `Cc1nn(C)c(N2CCOCC2)c1CNC1CCc2cc(F)ccc21` (stereo unspecified), with -9.95%; and `COc1ccc(C(C)=O)c(OCC(=O)NC(C)c2ccc(F)cc2)c1` (stereo unspecified), with 2.68%.

For the molecule `COc1cc(Br)c(CNC(C)c2nnc3n2CCC3)cc1OC` (stereo unspecified), the cytotoxicity at 10 µM was -43.2%. Consider `Cc1ccc2cccc(C(=O)NCC3CCN(C(C)C)C3)c2n1` (stereo unspecified), for which the cytotoxicity at 10 µM was -9.97%.

As for `Cc1ccc(S(=O)(=O)Cc2noc([C@@H]3C[C@@H](O)CN3C)n2)cc1`, the cytotoxicity at 10 µM worked out at 0.847%. Then `CNC(=O)[C@@H]1[C@@H](c2ccccc2)CN2CCN(Cc3ccco3)C[C@H]12`, with -1.94%; and `CC(C)CCN1Cc2c(C(=O)N3CCCC3)nn(C)c2C1`, with -0.173%. Under `CCOC(=O)CCNC(=O)N1CCCC(CNC(=O)c2cccs2)C1` (stereo unspecified) stands 0.712%; under `CC1(C)[C@H](Cc2cc(CN3CCOCC3)on2)C[C@@H]1NC(=O)C1CCC1`, -6.67%. Then `CCN(C(=O)c1ccc2nnc(C3CCN(CCOC)C3)n2c1)C(C)C` (stereo unspecified), with -114%; and `CC(=O)N(Cc1ncc(C)o1)C1CCN(Cc2cccc(C#N)c2)C1` (stereo unspecified), with 1.63%.

In the case of `CCN(Cc1ccncc1)CC1(O)CCN(C(=O)c2cccc(C)c2)C1` (stereo unspecified), the cytotoxicity at 10 µM is -25.1%. Under `O=C(NC1(c2nccs2)CCCC1)c1cc(C2CC2)on1` stands 6.65%; under `CCS(=O)(=O)NCCCNC1CSCCc2ccccc21` (stereo unspecified), -3.66%. In the case of `CN(CCn1nc2ccccn2c1=O)CC(=O)NC1CC1`, the cytotoxicity at 10 µM was found to be 3.2%. Under `Cc1cc(C(=O)N2CC[C@](C)(O)[C@H](C)C2)c(C)n1C` stands -1.43%; under `CCc1ccc(C(=O)N2CCCC(n3cncn3)C2)o1` (stereo unspecified), -9.78%; under `Cc1cc(C)n(CC2CCCN2CCCS(=O)(=O)N(C)C)n1` (stereo unspecified), -13.2%. Then `C=C(C)CN1CCC(Nc2nc(C)ns2)CC1`, with -8.39%. In the case of `Cc1cc(C)n(-c2ccc(CNCc3ccc(F)c(F)c3)cn2)n1`, the cytotoxicity at 10 µM is -8.77%. Then `Cc1ncc2c(n1)CN(Cc1nc(-c3cccs3)no1)CC2`, with -9.8%; and `CC(C)N1Cc2cccc(NCC(=O)N(C)C3CCCCC3)c2C1`, with 4.83%; and `O=C(c1n[nH]c2c1CCC2)N1CCCC1c1nc(-c2ccccc2)no1` (stereo unspecified), with 6.43%. Then `CC(C)c1nc(CN(C)C2CCN(CCNS(C)(=O)=O)C2)no1` (stereo unspecified), with -8.48%; and `O=C(NC1CCCC1)N1CCCC(c2nccn2Cc2ccncc2)C1` (stereo unspecified), with -18.3%; and `CC1(NC(=O)CNC(=O)C(C)(C)C)CCc2ccccc2C1` (stereo unspecified), with -3.67%. Then `COc1ccc(CC(=O)NCCCc2nnc3nc(C)cc(C)n23)cc1`, with 4.45%. Regarding `O=S(=O)(CCCN1CCOC(Cn2cccn2)C1)c1ccccc1` (stereo unspecified), the cytotoxicity at 10 µM was -2.54%. Under `FC(F)(F)c1cccc(CNc2nccc(C(F)(F)F)n2)c1` stands -19%; under `Cc1nc(COC[C@H]2CC[C@H]3[C@H](CCN3C(N)=O)O2)cs1`, -81.2%. Then `c1cc2nc(C3CCNCC3)nn2cc1NC1CCC1`, with -98.8%; and `O=C(CNCCn1cccn1)NCC1(c2ccccc2)CCCC1`, with -5.92%; and `Cc1cccc(=O)n1CCC(=O)N1CC[C@@](O)(C2CCC2)[C@H](C)C1`, with 5.8%. Under `Cc1ccc(C(=O)N2CCC(Oc3c(C)cccc3C)CC2)c(=O)[nH]1` stands -2.51%; under `CN1CCN(C(=O)CC2CCN(CCc3ccccn3)CC2)CC1`, -2.89%.

As for `CC(O)CN1CCN(C(=O)c2ccc(N3CCCC3)nn2)CC1` (stereo unspecified), the cytotoxicity at 10 µM is -17.3%. Under `Cc1cccc(-c2nc(C)nn2CN2CCC3(CC2)OCCO3)c1` stands -13.8%; under `Clc1ccccc1CN1CCc2nc(C3CCCNC3)ncc2C1` (stereo unspecified), -19.7%. Then `O=C(C1CC2(CCNCC2)CN1)N1CCN(c2cccc(Cl)c2Cl)CC1` (stereo unspecified), with -13.9%; and `Cc1c[nH]c(CN(C)C(=O)c2ccc(CSc3nnc[nH]3)o2)n1`, with 1.12%. Under `Cc1cc(NC(=O)CCN2CCn3c(nnc3C3CC3)C2)no1` stands 7.11%; under `CN1CC[C@]2(CN(S(C)(=O)=O)C[C@H]2c2ccccc2)C1=O`, -120%. In the case of `Cc1ccc(OCCC(=O)NC2CC(=O)N(C)C2)cc1C` (stereo unspecified), the cytotoxicity at 10 µM is -9.25%. Under `Cc1nc(COc2ccc(N(C)S(C)(=O)=O)cc2)sc1C` stands -2.75%. For `O=C(Nc1ccc(F)cc1)C1CCN(Cc2noc(C3CC3)n2)CC1`, the cytotoxicity at 10 µM was found to be 4.05%. Then `CN(C)C(=O)N1CCc2ccc(=O)[nH]c2CC1`, with 5.39%; and `Cc1nc(CN2CCCC(N(C)Cc3cnc(C)s3)C2)no1` (stereo unspecified), with 2.76%; and `Cn1cc(C(=O)Nc2cccc(Oc3ccncc3)c2)ccc1=O`, with -1.21%.

Consider `Cc1ccc(O)c(CNC2CCc3nc(C(C)C)nn3C2)n1` (stereo unspecified), for which the cytotoxicity at 10 µM is -8.54%. `CC(=O)Nc1ncc(S(=O)(=O)Nc2ccc(F)cc2)s1`: the cytotoxicity at 10 µM worked out at 0.976%. Under `Cc1nc(N2CCCC2)nc2c1CCN(C(=O)C1CCCC1)CC2` stands -0.265%; under `Cc1noc(C2CCCN(C(=O)c3cncc(Br)c3)C2)n1` (stereo unspecified), -1.82%. Under `Cc1nc(C)n(CC2CCCN2Cc2cscn2)n1` (stereo unspecified) stands -2.05%; under `CN(C)C(=O)C1(C)CN(Cc2cn(C)c3ccccc23)CCO1` (stereo unspecified), 1.78%; under `CC1CCN(CCNC(=O)Nc2ccc(F)cc2Cl)CC1`, 4.68%. Then `Cc1ccc(NC(=O)N2CCOC(C)(c3cnn(C)c3)C2)c(C)c1` (stereo unspecified), with 6.05%. Consider `CO[C@H]1CN(C(=O)c2nc(-c3ccccc3)[nH]c2C)CC[C@H]1N`, for which the cytotoxicity at 10 µM was 11.5%.
